Laboratory results: ChEMBL document CHEMBL4330158, “Prenylated Flavonoids from the Roots and Rhizomes of Sophora tonkinensis and Their Effects on the Expression of Inflammatory Mediators and Proprotein Convertase Subtilisin/Kexin Type 9” (J Nat Prod, 2019)
Active and inactive are the calls of the source. The rule behind the calls is not given here.

Experiments:
[1] = test system: RAW264.7; assay: Cytotoxicity against mouse RAW264.7 cells assessed as reduction in cell viability at 20 uM by MTT assay; type: cell-based; conditions: raw264.7, 20 µM
How it was run: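 Viability was read by MTT assay in triplicate, with cells cultured at 37 °C in humidified 5% CO2.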

[2] = test system: HepG2 (Homo sapiens); assay: Inhibition of PCSK9 mRNA level in human HepG2 cells at 20 uM by qRT-PCR assay relative to control
[3] = test system: RAW264.7; assay: Anti-inflammatory activity in mouse RAW264.7 cells assessed as inhibition of LPS-induced NO production by Griess assay; type: functional, cell-based
How it was run: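 Murine RAW264.7 macrophages were kept in RPMI 1640 with 10% FBS and penicillin/streptomycin at 37 °C and 5% CO2. NO production was taken as the nitrite concentration in the culture medium, measured by the Griess reaction.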

[4] = test system: RAW264.7; assay: Anti-inflammatory activity in mouse RAW264.7 cells assessed as inhibition of LPS-induced CSF2 mRNA level at 2 to 50 uM after 6 hrs by qRT-PCR assay; type: functional, cell-based
How it was run: (§1)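 RAW264.7 macrophages were grown in RPMI 1640 with 10% FBS at 37 °C and 5% CO2, then stimulated with LPS for 6 h. Total RNA was extracted with Trizol, and 1 μg was reverse-transcribed with oligo-dT at 42 °C for 1 h. SYBR Green qPCR ran 40 cycles of 95 °C 10 s and 55 °C 30 s. Levels were normalized to GAPDH by 2−ΔΔCT and given as mean ± SEM.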

[5] = test system: RAW264.7; assay: Anti-inflammatory activity in mouse RAW264.7 cells assessed as inhibition of LPS-induced TNF mRNA level at 2 to 50 uM after 6 hrs by qRT-PCR assay; type: functional, cell-based; how it was run: as §1
[6] = test system: RAW264.7; assay: Anti-inflammatory activity in mouse RAW264.7 cells assessed as inhibition of LPS-induced IL-1beta mRNA level at 2 to 50 uM after 6 hrs by qRT-PCR assay; type: functional, cell-based; how it was run: as §1
[7] = test system: RAW264.7; assay: Anti-inflammatory activity in mouse RAW264.7 cells assessed as inhibition of LPS-induced CSF2 mRNA level at 2 to 10 uM after 6 hrs by qRT-PCR assay; type: functional, cell-based; how it was run: as §1
[8] = test system: RAW264.7; assay: Anti-inflammatory activity in mouse RAW264.7 cells assessed as inhibition of LPS-induced IL-1beta mRNA level at 2 to 10 uM after 6 hrs by qRT-PCR assay; type: functional, cell-based; how it was run: as §1
[9] = test system: RAW264.7; assay: Anti-inflammatory activity in mouse RAW264.7 cells assessed as inhibition of LPS-induced TNF mRNA level at 2 to 10 uM after 6 hrs by qRT-PCR assay; type: functional, cell-based; how it was run: as §1
[10] = test system: HepG2 (Homo sapiens); assay: Inhibition of PCSK9 protein synthesis in human HepG2 cells by immunoblot analysis
[11] = test system: HepG2 (Homo sapiens); assay: Induction of ACC phosphorylation in human HepG2 cells at 4 to 20 uM by Western blot analysis

IC50 [3] | IC50 [10] | Compound | Activity [1] | inhibition at 20 µM [2] | also measured
– | 7.8 µM | CC(C)=CCc1c(O)ccc2c1OC[C@H]1c3ccc4c(c3O[C@@H]21)OC(C)(C)C=C4 [ERYBREADIN D] | – | 44% | Activity [11]: Active
– | 6.9 µM | COc1ccc2cc3[n+](cc2c1OC)CCc1cc2c(cc1-3)OCO2 [BERBERINE] | – | 67% | –

The next lines start with the compound.

Compound | IC50 [3] | IC50 [10] | Activity [1] | inhibition at 20 µM [2] | also measured
CC(C)=CCc1c(O)c(CC=C(C)C)c2c(c1O)C(=O)C[C@@H](c1ccc(O)cc1)O2 [LONCHOCARPOL A] | – | – | Toxic | 67.2% | –
COc1ccc(-c2coc3c(CC=C(C)C)c(OC)ccc3c2=O)cc1 | 6.2 µM | – | Non-Toxic | – | inhibition [4]: Active; inhibition [5]: Active; inhibition [6]: inactive
COc1ccc([C@@H](CO)C(=O)c2cc(CC=C(C)C)c(OC)cc2O)cc1 | 8.1 µM | – | Non-Toxic | – | inhibition [7]: Active; inhibition [8]: Active; inhibition [9]: inactive
